RORa inhibitor: blocks the human nuclear receptor RORA | 0.43% of 65,000 active | inhibition, % at 10 µM | CHO-K1 Gal4-RORA LBD luciferase reporter, luminescence;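 active = inhibition above the mean of all tested compounds plus 3 SD, cut at about 52% in these data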
Target sequence (P35398 whole entry, looked up, the tested form may be a part): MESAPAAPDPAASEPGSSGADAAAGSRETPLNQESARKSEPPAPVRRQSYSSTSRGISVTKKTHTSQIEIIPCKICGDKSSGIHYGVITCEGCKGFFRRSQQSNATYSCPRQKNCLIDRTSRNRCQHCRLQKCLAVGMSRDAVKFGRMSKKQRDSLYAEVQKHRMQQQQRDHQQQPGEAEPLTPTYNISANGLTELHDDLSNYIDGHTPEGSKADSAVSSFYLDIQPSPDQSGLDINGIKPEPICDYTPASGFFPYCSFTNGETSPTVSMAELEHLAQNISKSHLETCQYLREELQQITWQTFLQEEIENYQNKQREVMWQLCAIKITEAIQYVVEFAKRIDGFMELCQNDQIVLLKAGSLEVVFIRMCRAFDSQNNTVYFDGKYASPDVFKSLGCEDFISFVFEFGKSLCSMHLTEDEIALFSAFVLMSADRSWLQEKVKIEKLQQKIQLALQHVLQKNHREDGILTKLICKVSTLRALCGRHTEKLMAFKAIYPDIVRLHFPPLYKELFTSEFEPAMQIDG
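Material: transiently transfected CHO-K1 cells, Gal4-DBD/human RORA-LBD fusion plus 5xGal4-luciferase reporter; doses: single concentration per compound, 10 µM final; incubation: 20 h at 37 °C; detection: luminescence from basal luciferase reporter expression; read-out: % inhibition of basal luciferase versus +RORA/-RORA DMSO controls; replication: tested once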
Numbers stand for hits; n = inactive. The sample as a whole holds a higher share of hits than the screen did.

SMILES | RORa inhibitor
Cc1cc(NC(=O)CCCOc2ccc(Cl)cc2Cl)no1 | n
Cc1cnc(NC(=O)COc2ccccc2Cl)s1 | 73.5
CC(C)OC(=O)CSc1nnnn1-c1ccc2c(c1)OCCO2 | n
Cc1ccc2nsnc2c1S(=O)(=O)N1CCN(Cc2ccc3c(c2)OCO3)CC1 | n
Cn1cc(S(=O)(=O)NCc2cccs2)c(=O)n(C)c1=O | n
O=C(CSc1nccc2ccccc12)N1CCN(Cc2ccc3c(c2)OCO3)CC1 | n
Cc1cc(NC(=O)c2ccc3c(c2)OCCO3)no1 | 58.9
Nc1cc(C2CCCC2)nn1-c1ccccc1 | n
C=C(C)C(C)(C#CCN1CCCC1)OC(C)=O (configuration not stated) | n
CCN(C(=O)c1ccc(C(C)(C)C)cc1)c1nnc(Cn2nnc3ccccc32)s1 | 66.2
COc1ccc(C2CCCN2C(=O)Nc2cccc(C(C)=O)c2)cc1OC (configuration not stated) | n
Cc1cc(Br)c(S(=O)(=O)n2nnc3ccccc32)cc1C | n
Cn1cc(Cl)c(-c2nc3ccccc3[nH]2)n1 | n
O=C(c1ccco1)N1CCN(c2ccc(Cl)cc2)CC1 | n
c1ccc2nc(-c3nc4ccccc4[nH]3)ccc2c1 | 66.5
COC(=O)[C@@H](NC(=O)NC1CCCc2ccccc21)C(C)C (some centres not stated) | n
c1ccn2c(CNc3ncnc4sccc34)nnc2c1 | n
CCCCNC(=O)c1cc(-c2ccc(F)cc2)on1 | n
O=c1cc(-c2c(F)c(F)c(F)c(F)c2F)oc2c(F)c(F)c(F)c(F)c12 | 83.9
O=C(CCCCn1c(=O)[nH]c2ccccc2c1=O)N1CCN(c2ncccn2)CC1 | n
O=C(/C=C\Nc1ccccn1)c1ccc(Cl)cc1 | 63.8
COc1ccc(CNC(=O)c2cc3c(C)nc4ccccc4c3o2)c(OC)c1 | 55.4
CC(=O)c1ccc(N2CCN(C(=O)c3ccc(OCc4c(C)noc4C)cc3)CC2)cc1 | n
CCOC(=O)Cc1csc(SCc2nc3ccccc3c(=O)[nH]2)n1 | n
O=C(Nc1cnc2sc3c(n2c1=O)CCCC3)c1ccc(F)cc1 | n
SMILES | RORa inhibitor
CC1CCc2c(sc(NC(=O)c3noc4c3CCCC4)c2C(N)=O)C1 (configuration not stated) | n
CCC1CCCCN1CCCNC(=O)COc1cc(=O)n(C)c2ccccc12 (configuration not stated) | n
COc1ccc(Nc2nc(C)c3ccccc3n2)cc1 | n
Cc1ccc(NC2=Nc3ccccc3CS2)cc1 | 61.0
CCOc1ccc2oc(-c3ccccc3)c(C(=O)N3CCN(CCO)CC3)c2c1 | n
Nc1nc(-c2ccccc2)cc(-c2ccccc2O)n1 | n
CSCCC(NC=C1C(=O)OC(C)(C)OC1=O)C(=O)O (configuration not stated) | n
O=C1c2ccccc2C(=O)N1CNc1ccccc1 | n
O=C(CCCOc1ccccc1)Nc1ccc2c(c1)OCCO2 | n
O=C1c2ccccc2C(=O)C1c1ccc2ccccc2n1 | 70.0
CN(CC(=O)NC1CCCCC1)S(=O)(=O)c1cccc2nsnc12 | n
O=C(Nc1ccc2c(c1)OCCO2)C1CCN(S(=O)(=O)c2ccc(Br)s2)CC1 | n
Nc1nnnn1/N=C/C(Br)=C/c1ccccc1 | 76.9
CCOCC(=O)Nc1nnc(C2CCCCC2)s1 | n
Cc1ccc2nc(-c3ccccc3)cn2c1 | 89.1
Cc1ccc(-n2ncc(-c3nnc(SCC(=O)NC4CCCC4)o3)c2N)cc1C | n
COc1ccc(OC)c(NC(=O)CSc2nnnn2-c2ccc3c(c2)OCO3)c1 | 79.9
COc1cccc(C2/C(=C(/O)c3ccccc3)C(=O)C(=O)N2CCCC(=O)O)c1 (configuration not stated) | n
O=C(Cc1cn2ccsc2n1)NCCc1ccc(F)cc1 | n
O=C(COc1ccccc1)Nc1nc2ccccc2[nH]1 | n
O=C(CN(C1CCCCC1)S(=O)(=O)c1ccc(Cl)cc1)NCCCO | n
O=C(O)c1cccc(S(=O)(=O)N2CCOCC2)c1 | n
O=c1cnc2ccccc2n1CC1CCCCC1 | n
CNc1nc(C)nc(-c2ccccc2O)n1 | n
CCNc1nc(N)c(C(=O)c2ccc(Cl)s2)s1 | n
SMILES | RORa inhibitor
CC(C)C(=O)N1CCN(c2nc(-c3ccccc3)c3c(c2C#N)CCCC3)CC1 | n
COC(=O)[C@@H](NC(=O)NCc1ccco1)C(C)C | n
O=C(/C=C/Nc1ccc(F)c(Cl)c1)c1ccco1 | n
Cc1cc(NC(=O)c2noc3c2CCCCC3)no1 | n
CCOc1cccc(-c2nnc3sc(COc4ccc(Cl)cc4)nn23)c1 | n
CS(=O)c1nc(-c2ccc(Br)cc2)cc(-c2ccccc2)c1C#N (configuration not stated) | 57.5
Cc1nc2nc(-c3cccs3)cn2nc1C | n
COc1ccc(NC(=O)CC2Oc3ccccc3NC2=O)cc1 (configuration not stated) | n
Cc1noc(C)c1S(=O)(=O)Nc1ccc(C(=O)N2CCN(c3ccc(Cl)cc3)CC2)cc1 | 60.4
CCOc1ccccc1OCC(=O)Nc1ccc(S(=O)(=O)N(C)C)cc1 | n
CC(=O)Nc1c(C(=O)N2CCN(c3ncccn3)CC2)cnn1-c1ccccc1Cl | n
CCCN(Cc1ccccc1)S(=O)(=O)c1ccc(N2C(=O)CCC2=O)cc1 | n
Cc1cccn2cc(-c3ccccc3)nc12 | n
O=C(OCc1nc2ccccc2s1)c1cccs1 | n
Cc1ccnc(NC(=O)CCCOc2cc(=O)n(C)c3ccccc23)c1 | 56.7
COc1ccc(NC(=O)c2cc(-c3ccc(C)o3)nc3ccccc23)cc1OC | n
COc1ccc(-n2c(C)cc(C(=O)Cn3c(NCCO)nc4ccccc43)c2C)cc1 | n
CCOC(=O)N1CCN(C(=O)CCc2ccc(S(=O)(=O)NCCc3ccccc3)cc2)CC1 | n
COc1cccc(C2=N/C(=C\N(C)C)C(=O)O2)c1 | n
COc1ccc(OC)c(-n2nnnc2SCC(=O)Nc2ccc(C(=O)N3CCCCC3)cc2)c1 | n
O=C(Nc1ccc(Cl)cn1)c1cccc(F)c1 | n
O=C(NC1CC1)c1ccc(-c2nc3ccccc3s2)s1 | 80.9
CNc1sc(C(=O)c2cccs2)c(N)c1-c1nc2ccccc2s1 | n
C=CCNC(=O)c1cc(-c2ccc(Br)cc2)on1 | n
CC(C)C1N(S(=O)(=O)c2ccccc2)CCN1S(=O)(=O)c1ccccc1 | n
SMILES | RORa inhibitor
Cc1c(NC(=O)CCC(=O)N2CCCCC2)c(=O)n(-c2ccccc2)n1C | n
C=CS(=O)(=O)c1ccc(Oc2ccc(S(=O)(=O)C=C)cc2)cc1 | 94.5
COC(=O)c1ccc(NC(=O)Cn2nc(SC)n(N)c2=S)cc1 | n
CCN(C(=O)c1cccs1)c1nnc(-c2ccncc2)s1 | n
Cc1noc(/C=C/N(C)C)c1S(=O)(=O)N1CCc2ccccc21 | n
Cn1ccnc1-c1nc2ccccc2[nH]c1=O | n
CS(=O)(=O)c1nc(-c2cccs2)cc(C(F)(F)F)n1 | 78.2
COc1ccc(N(C(=O)Cn2nnc3ccccc32)C(C(=O)NCc2ccco2)c2ccc(C)o2)cc1 (configuration not stated) | n
CC1(C)CC(=O)C2=C(C1)Oc1nc3ccccc3cc1C2C(C#N)C#N (configuration not stated) | 72.1
CCn1c(SCC(=O)Nc2cccc(NC(C)=O)c2)nnc1C(C)C | n
CCCN1C(=O)c2ccc(C(=O)Nc3cc(C)on3)cc2C1=O | n
O=C(CCCNS(=O)(=O)c1cccc2nsnc12)NCc1ccc(F)cc1 | n
CCOC(=O)c1oc2ccccc2c1NC(=O)c1cc(OC)cc(OC)c1 | n
c1ccc(Nc2cc(Nc3ccccc3)[nH]n2)cc1 | n
CCOC(=O)c1ccc(NS(=O)(=O)N2CCCCCC2)cc1 | n
Cn1c(OCc2cccnc2)nc2c1c(=O)n(Cc1ccc(Br)cc1)c(=O)n2C | n

High-throughput results (PubChem BioAssay)
